Data published in ChEMBL document CHEMBL2021842, “COMPARE analysis of the toxicity of an iminoquinone derivative of the imidazo[5,4-f]benzimidazoles with NAD(P)H:quinone oxidoreductase 1 (NQO1) activity and computational docking of quinones as NQO1 substrates” (Bioorg Med Chem, 2012).

Legend:
HeLa = assay: Cytotoxicity against human HeLa cells assessed as reduction in mean cell viability after 72 hrs by MTT assay; type: functional, cell-based
Outline: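 HeLa-CCL-2 cells in DMEM with 10% heat-inactivated FBS, 2 mM L-glutamine and nonessential amino acids. Plated at 1000 cells/well with 24 h adherence. Treated in ethanol (1% final) for 72 h at 37 °C under 5% CO₂, with ethanol controls. Absorbance of DMSO-dissolved formazan at 550 nm, 690 nm reference. IC₅₀ by nonlinear regression of percent viability.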

[1] = Cytotoxicity against human GM00637 cells assessed as reduction in mean cell viability after 72 hrs by MTT assay; type: cell-based; conditions: GM00637, 72 h
Outline: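 SV40-transformed normal skin fibroblasts (GM00637) in MEM Eagle–Earle BSS with 15% heat-inactivated FBS, 2 mM L-glutamine, 2× amino acids and vitamins. Seeded at 10,000 cells/well and left 24 h to adhere. Ethanol-delivered compound (1% final) for 72 h at 37 °C, 5% CO₂. MTT formazan in DMSO read at 550/690 nm. Viability relative to vehicle; IC₅₀ by nonlinear regression.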

DU-145 = assay: Cytotoxicity against human DU145 cells assessed as reduction in mean cell viability after 72 hrs by MTT assay; type: functional, cell-based; conditions: DU-145, 72 h
Outline: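 DU-145 prostate cells in RPMI-1640 with 10% heat-inactivated FBS, penicillin–streptomycin and 2 mM L-glutamine. Seeded at 2000 cells/well and left 24 h to adhere. Compound added in ethanol (1% final) for 72 h at 37 °C, 5% CO₂, with ethanol-only controls. Formazan dissolved in DMSO and read at 550 nm (690 nm reference). IC₅₀ derived by nonlinear regression of viability versus vehicle.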

[2] = Solubility of the compound in organic solvent; type: physicochemical
[3] = Aqueous solubility of the compound; type: physicochemical; conditions: buffer

solubility [2] | solubility [3] | Compound | IC50 (HeLa) | IC50 [1] | IC50 (DU-145)
 |  | O=C1c2nc3n(c2C(=O)c2nc4n(c21)CCCCC4)CCCCC3 | 1780 nM | > 5000 nM | 4460 nM
Insoluble | Insoluble | O=C1c2nc3n(c2C(=O)c2nc4n(c21)CCC4)CCC3 |  |  | 
 |  | CCCCn1cnc2c1C(=O)c1nc3n(c1C2=O)CCCC3 | 1280 nM | 2120 nM | 1350 nM
 |  | O=C1c2nc3n(c2C(=O)c2nc4n(c21)CCCC4)CCC3 | 950 nM | 1270 nM | 790 nM
